Drawing on ChEMBL document CHEMBL1123171, “Synthesis of delta 3-1-methylene-1-carbacephems” (1986), this text covers MIC for three compounds.

The test system of one assay is Bacillus subtilis. The experiment in a line: In vitro antibacterial activity against B. subtilis( NCTC 8236). In kind it is functional. In a few lines: (§1)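 Agar dilution MIC in diagnostic sensitivity test agar; inoculum 10^5–10^6 cfu/spot applied with a multipoint inoculator. Test compounds were racemic, so reported values are corrected: only one-half of the observed MIC is taken.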

In a further assay the test system is Escherichia coli. The assay can be described thus: In vitro antibacterial activity against Escherichia coli (ESS). In kind it is functional. A digest of the protocol: as §1
The test system of the next assay is Staphylococcus aureus. The experiment in a line: Compound was tested in vitro for the antibacterial activity against Staphylococcus aureus (ATCC 6538P). It counts as functional. A digest of the protocol: as §1
The test system of assay [1] is Sarcina lutea (ATCC 9341). The experiment in a line: In vitro antibacterial activity against Sarcina lutea (ATCC 9341).

Values after ≈ are worked out from the molar mass of the structure shown.

Regarding `C=C1C2[C@H](NC(=O)COc3ccccc3)C(=O)N2C(C(=O)O)=CC1(C)C` (some centres not stated), the MIC (as a rule, the lowest concentration that inhibits growth of the organism) worked out at 1.5 µg/mL (≈ 4.21 µM) in the assay on Bacillus subtilis, 1.5 µg/mL (≈ 4.21 µM) with Escherichia coli, 4 µg/mL (≈ 11.2 µM) with Staphylococcus aureus and 2 µg/mL (≈ 5.61 µM) in assay [1].

For `C=C1C2[C@H](NC(=O)C(N)c3ccccc3)C(=O)N2C(C(=O)O)=CC1(C)C` (some centres not stated), the MIC is 1.5 µg/mL (≈ 4.22 µM) in the assay on Bacillus subtilis, 5 µg/mL (≈ 14.1 µM) in the assay on Escherichia coli, 8 µg/mL (≈ 22.5 µM) in the assay on Staphylococcus aureus and 0.12 µg/mL (≈ 0.338 µM) in assay [1].

`CC1=C(C(=O)O)N2C(=O)[C@@H](NC(=O)[C@H](N)c3ccccc3)[C@H]2SC1` [CEPHALEXIN ANHYDROUS]: the MIC with Bacillus subtilis was determined as 1 µg/mL (≈ 2.88 µM); against Escherichia coli it was 1 µg/mL (≈ 2.88 µM); against Staphylococcus aureus, 0.3 µg/mL (≈ 0.864 µM); in assay [1] it was 0.03 µg/mL (≈ 0.0864 µM).
